# Screening results (PubChem)
# Rows were chosen to be rich in hits. Some 1.9% of all compounds tested hit in one or more screens of this group.
# FXN GAA850 act – frataxin GAA850 promoter activation. actives 0.56% (n = 360,000). activation, % at 6 µM. HEK293 lucGAA850 FXN promoter luciferase reporter, 24 h; percent of 10 µM SAHA response;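 active = activation above the average of all compounds screened plus 3 SD, cutoff fixed separately per campaign, cut at about 7.5% in these data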;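 also: 0% = DMSO wells and 100% = 10 µM SAHA wells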
# Neddylation inh – cullin neddylation inhibition; TR-FRET cullin neddylation, biochemical; inhibition, % at 25 µM; actives 0.58% (n = 360,000); in the data active = inhibition above about 36%
# proCasp7 act – counter-screen: procaspase-7 (human) activation | P55210 | actives 0.093% (n = 330,000) | recombinant procaspase-7, Ac-DEVD-pNA absorbance 405 nm; D23A/D198A/D206A triple mutant, cannot self-cleave; scale: DMSO 0, 5 µM enzyme 100 | activation, % at 8.5 µM;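 active = percent activation above the screen-wide mean plus 3 SD, cut at about 25% in these data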
# Target sequence (P55210 whole entry D23A/D198A/D206A): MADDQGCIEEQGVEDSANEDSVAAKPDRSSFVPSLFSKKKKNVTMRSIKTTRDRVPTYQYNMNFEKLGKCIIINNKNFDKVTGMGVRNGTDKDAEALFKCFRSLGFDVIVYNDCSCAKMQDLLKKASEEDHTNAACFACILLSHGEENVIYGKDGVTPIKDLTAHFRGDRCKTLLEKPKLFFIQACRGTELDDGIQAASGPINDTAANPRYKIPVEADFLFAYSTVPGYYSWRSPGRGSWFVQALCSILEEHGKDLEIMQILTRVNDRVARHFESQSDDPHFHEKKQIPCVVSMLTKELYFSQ
#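 Assay system – Uncleavable procaspase-7 mutant enzyme · Quantity – 2 µM procaspase-7 mutant as dispensed · Times – 1 h preincubation, 2 h reaction · Dosing – single nominal 8.5 µM compound dose, 0.8% DMSO final · Buffer or medium – Zinc-free 50 mM HEPES buffer, pH 7.4, with NaCl and Triton X-100 · Detection – Epi-absorbance of released pNA at 405 nm, two timepoints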
# HIF activator – HIF pathway transcriptional activation. U2OS HRE-luciferase reporter, luminescence; normalized: DMSO 0%, desferrioxamine 100%. activation, % at 7.5 µM (by protocol). actives 0.32% (n = 300,000);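 active = mean activation of at least 10% of the iron chelator positive control signal, with at least half of replicates also reaching 10%; inconclusive = mean and replicate majority disagree about reaching 10%; inactive = mean and most replicates under 10%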
# Calb FLC – affects C. albicans growth with fluconazole | actives 0.57% (n = 300,000) | C. albicans CaCi-2 + fluconazole, Alamar Blue growth, 48 h | growth inhibition, % (concentration not given with the values) | AID 1979;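 active = growth inhibition above about 58% in most replicates, limit read from the data, passing the limit was not always enough; inconclusive = exactly half the replicates above a set limit; inactive = most replicates below a set limit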;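 also: all wells also contain fluconazole at 8 µg/ml as a sub-toxic cotreatment; 0% = median of DMSO wells and 100% = median of geldanamycin control wells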
# proCasp3 act – procaspase-3 (human) activation; recombinant procaspase-3 D3A, Ac-DEVD-pNA absorbance 405 nm; AID 463141; actives 0.11% (n = 330,000); activation, % at 8.5 µM;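 active = activation above the mean of all tested compounds plus 3 SD, cut at about 21% in these data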;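 also: 0% = DMSO alone and 100% = DMSO wells spiked with extra 5 µM PC-3 D3A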
# Target sequence (P42574 whole entry D9A/D28A/D175A): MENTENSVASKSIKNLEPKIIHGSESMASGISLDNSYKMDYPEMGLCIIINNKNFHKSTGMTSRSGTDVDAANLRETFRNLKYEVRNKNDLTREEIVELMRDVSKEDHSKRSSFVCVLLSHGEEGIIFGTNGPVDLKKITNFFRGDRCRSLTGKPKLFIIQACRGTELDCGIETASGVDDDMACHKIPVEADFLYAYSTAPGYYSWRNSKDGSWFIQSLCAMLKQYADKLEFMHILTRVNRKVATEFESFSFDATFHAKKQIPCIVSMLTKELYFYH
#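 Test system: Procaspase-3 D3A mutant; medium: Zinc-free HEPES/NaCl buffer with 0.01% Triton X-100 at pH 7.4; reagent: DEVD-pNA substrate; doses: one concentration, 8.5 µM nominal, 0.8% DMSO; times: 1 h preincubation plus 2 h reaction at 25 °C; signal: Epi-absorbance at 405 nm of released p-nitroaniline, 0 and 120 min; replicates: singlicate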
# Numbers without * were called inactive; ? = inconclusive; . = no result shown.
SMILES,FXN GAA850 act,Neddylation inh,proCasp7 act,HIF activator,Calb FLC,proCasp3 act
CCOc1ccc(Nc2ncnc3c2cnn3Cc2ccccc2)cc1,-0.1,30.4,4.3,.,2.2,-6.6
COc1ccc(C2C=C(C)Nc3ncnn32)cc1 (stereo not drawn),-0.1,.,1.7,0.4,-7.0,1.8
Cc1cc(C)c(C)c(S(=O)(=O)N2CCC(C(=O)NCC(c3ccccc3)N(C)C)CC2)c1C (stereo not drawn),1.3,4.4,16.9,-0.3,1.8,1.2
O=C(NCc1ccccn1)[C@@H]1CCCN1C(=O)[C@@H]1CCCN1C(=O)c1c(F)cccc1F,.,2.1,.,.,.,.
CCOc1cc(C(=O)NCc2ccccc2)ccc1OCC(=O)N1CCOCC1,0.8,-1.4,9.5,-0.9,97.9*,-2.7
Cc1cc(NCCCCCCCNc2cc(C)nc3cc([N+](=O)[O-])ccc23)c2ccc([N+](=O)[O-])cc2n1,-11.3,45.5*,.,.,.,.
COc1cc(N/N=C/c2ccccc2O)ncn1,0.5,7.0,-6.2,10.1*,43.7,-5.5
O=C(OCC1CC(c2ccccc2)=NO1)c1ccc(Br)cc1 (stereo not drawn),1.3,-4.8,0.8,0.4,13.1,5.8
C/C(=N\Nc1ncnc2sc(C)c(C)c12)c1ccccn1,-4.8,-19.5,-4.3,95.8*,-12.9,-24.6
Oc1c(N=Nc2ccccn2)ccc2ccccc12,-15.7,-32.3,-4.8,33.6*,-2.5,-3.3
COc1ccc(OC)c(Nc2c3ccccc3nc3ccccc23)c1,-3.9,-16.1,-13.6,2.4,16.6,-10.9
CCOC(=O)C1(C)CCCN1C(=O)c1ccc(N(C)C)cc1 (stereo not drawn),-0.2,-3.9,.,.,.,.
Nc1ccc(Sc2ccc([N+](=O)[O-])cc2)cc1,2.1,-22.4,-4.8,0.2,93.3*,-4.9
Oc1ccc(Br)cc1CNc1cccc2cccnc12,1.3,-30.4,-1.4,0.2,-3.7,0.3
CSc1ccc(C2c3[nH]c4ccccc4c3CCN2C(=O)c2ccnn2C)cc1 (stereo not drawn),0.2,0.1,1.8,2.5,92.3*,1.9
Cc1cccc(N2CCN(c3ccc(N4C(=O)CCCC4=O)cc3[N+](=O)[O-])CC2C)c1 (stereo not drawn),0.3,-20.7,12.7,78.8*,-0.5,-2.0
O=C(CC1SCCNC1=O)NCc1ccccc1 (stereo not drawn),-0.7,2.9,.,.,.,.
C=CCOC(=O)C1=C(C)NC(SCC(N)=O)=C(C#N)C1c1ccc(C)cc1 (stereo not drawn),-2.0,-31.7,4.8,-0.1,-18.2,-2.9
CCCOC(=O)NC1C(NC(=O)OCCC)N(C)C(=O)N1C (stereo not drawn),1.1,-2.5,-1.9,153.0*,-11.4,3.1
O=C(O)c1ccc(-n2nnc3ccccc32)c([N+](=O)[O-])c1,-0.4,-15.2,-9.5,0.4,-1.1,0.7
Oc1ccccc1N=Nc1ccccc1O,-10.2,-21.6,.,201.5*,93.8*,.
CCCCN1C(=O)C(CC(=O)NC2CCCC2)CC(C(=O)N2CCOCC2)=C1C (stereo not drawn),0.8,6.9,.,.,.,.
COc1ccc(Nc2nc3cc(-c4ccccc4C)sc3c(=O)n2C)cc1OC,-2.5,-232.1,.,.,.,.
Cc1c(C#N)c(NC(=O)CCl)n(Cc2ccccc2)c1C,-3.4,2.6,8.6,-1.6,96.8*,-6.7
O=C(Nc1nnc(-c2ccc(F)cc2)o1)c1cccc([N+](=O)[O-])c1,-2.5,-28.3,10.5,-0.2,91.1*,1.0
SMILES,FXN GAA850 act,Neddylation inh,proCasp7 act,HIF activator,Calb FLC,proCasp3 act
O=c1c2cc(Cl)ccc2nc(-c2ccccc2)n1O,2.0,9.3,-5.0,0.1,2.5,-3.7
COc1ccc(C(=O)Cn2c3ccccc3n3nc(CCC(=O)O)c(=O)nc23)cc1OC,1.2,44.1*,3.4,-0.3,4.8,6.7
CCC(O)CC(C(=O)NNc1ccccc1)C(=O)NNc1ccccc1 (stereo not drawn),-0.4,-11.3,-6.9,-0.1,100.4*,-8.4
O=C(CN1C(=O)COc2ccccc21)NCCCN1CCN(Cc2ccccc2)CC1,0.8,-0.4,4.0,-0.2,-3.4,7.7
COc1ccc(/C=C2\SC(=S)N(NS(=O)(=O)c3ccc(C)cc3)C2=O)c(OC)c1,3.2,-13.7,-10.3,1.3,51.8,-10.9
c1ccc2c(c1)OCC(CNc1ncnc3sccc13)O2 (stereo not drawn),-4.5,11.3,-0.8,0.5,79.7*,-0.9
O=C(O)CCC(=O)OCCN(Cc1ccc(Oc2ccc([N+](=O)[O-])cc2)cc1)C(=O)C(Cl)Cl,-0.7,-24.6,.,.,.,.
Cc1ccc(Nc2c(-c3ccccn3)nc3cc(C)ccn23)cc1,1.6,.,-12.1,90.8*,?,-97.5
Oc1ccc(/C=N/n2c(COc3ccccc3)n[nH]c2=S)cc1O,-1.0,3.7,-1.8,-1.0,77.3*,6.0
Cc1ccc(C(C)C)c(OCc2nn(CC(=O)c3ccc(OC(F)F)cc3)c3[n+]2CCCCC3)c1,-0.9,14.0,13.4,-0.8,89.6*,12.0
CCCn1c(=NC(=O)c2c(-c3c(F)cccc3Cl)noc2C)c(C(=O)OCC)cc2c(=O)n3ccccc3nc21,.,.,1.1,23.3*,2.5,6.2
COCCN1C(=O)C(O)=C(C(=O)c2ccco2)C1c1cccc(Oc2ccccc2)c1 (stereo not drawn),2.1,-52.1,-28.4,0.0,99.5*,-9.2
Cc1cc(C(=O)N2CCC2(C)C(=O)Nc2cccc3c2CCCC3)nn1C (stereo not drawn),2.6,-0.4,.,.,.,.
Cc1ccc(NNC(=O)c2c(C)noc2C)cc1Cl,0.8,5.7,1.3,-0.7,-3.2,-0.5
CNC[C@H](O)c1ccc(O)c(O)c1,4.9,-23.1,-33.3,-0.4,.,-22.6
CCn1cc(C(=O)N2CCn3c(nc4ccccc43)C2)c(=O)c2ccc(C)nc21,15.8*,1.4,1.1,-0.4,3.9,15.1
Cn1c(=O)c2cc(NC(=O)OCCF)ccc2n1Cc1cccc(C(F)(F)F)c1,-0.1,.,.,.,.,.
CC(C)(C)c1cc(C(=O)NNc2ccc(OC(F)(F)F)cc2)n(Cc2ccccc2)n1,1.0,-4.4,-5.6,-0.2,80.6*,-7.7
COc1ccc(-c2cc(C(=O)NCC3CCCO3)c3ccccc3n2)cc1 (stereo not drawn),0.8,.,2.2,0.2,11.6,2.0
COCCCNc1nc2ccccc2nc1NS(=O)(=O)c1cccc(C)c1,1.0,38.7,11.6,-0.3,11.3,2.3
NC(=O)NN=C1CCC(OCc2ccccc2)CC1CC(=O)O (stereo not drawn),.,3.5,.,.,.,.
COC1=CC(=O)C(O)=C(CCCCCCC/C=C/CCCCCCCC2=C(O)C(=O)C=C(OC)C2=O)C1=O,-0.4,-10.0,-3.9,-0.2,81.3*,3.9
O=C(NCCN1CCOCC1)c1cc(Cl)ccc1Cl,1.1,-1.5,.,0.2,0.8,.
CC1(C)CN(c2ccccc2)N(C(=O)c2ccc(C#N)cc2)C1=O,2.0,5.4,-0.7,.,85.0*,5.8
CC1=NC(C#N)=C(C#N)NC(C)(C)C1,1.1,0.3,2.8,28.4*,-4.2,7.0
